≈ marks a conversion by molar mass, not a printed value.
Experiments:
Assay type in all cases: functional
Staphylococcus aureus [1] = assay: Antibacterial activity against methicillin-resistant Staphylococcus aureus ATCC 33591 after 24 hrs by broth microdilution method; conditions: ATCC 33591, 24 h
Method in brief: (§1)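 Broth microdilution following NCCLS M7-A6 (2003), with inoculum at the recommended densities. Isolates were placed into panel wells with an autoinoculator and grown in cation-adjusted Mueller-Hinton broth at 35°C in ambient air for overnight to 24 h. Panels were read by eye, and the MIC was taken as no visible growth.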

Staphylococcus aureus [2] = assay: Antibacterial activity against methicillin-resistant Staphylococcus aureus 78-13607A after 24 hrs by broth microdilution method; method in brief: as §1
[3] = test system: Staphylococcus haemolyticus; assay: Antibacterial activity against oxacillin-resistant Staphylococcus haemolyticus 107-1240C isolate after 24 hrs by broth microdilution method; method in brief: as §1
Enterococcus faecalis [4] = assay: Antibacterial activity against ampicillin and vancomycin-susceptible Enterococcus faecalis ATCC 29212 after 24 hrs by broth microdilution method; conditions: ATCC 29212, 24 h; method in brief: as §1
Streptococcus pneumoniae [5] = assay: Antibacterial activity against penicillin-intermediate resistant Streptococcus pneumoniae ATCC 49619 after 24 hrs by broth microdilution method; conditions: ATCC 49619, 24 h; method in brief: as §1
Streptococcus pneumoniae [6] = assay: Antibacterial activity against penicillin-resistant Streptococcus pneumoniae 33-50B isolate after 24 hrs by broth microdilution method; method in brief: as §1
Corynebacterium jeikeium = assay: Antibacterial activity against Corynebacterium jeikeium 15-196A isolate after 24 hrs by broth microdilution method
Method in brief: (§2)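 Broth microdilution following NCCLS M7-A6 (2003) inocula; isolates transferred aseptically into panel wells with an autoinoculator; cation-adjusted Mueller-Hinton broth; incubated overnight to 24 h at 35°C in ambient air; panels read by eye, MIC taken as lowest concentration with no visible growth.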

Streptococcus pyogenes = assay: Antibacterial activity against erythromycin-resistant Streptococcus pyogenes 91-8747 isolate after 24 hrs by broth microdilution method; method in brief: as §1
Streptococcus mitis = assay: Antibacterial activity against penicillin-resistant Streptococcus mitis 61-2900C isolate after 24 hrs by broth microdilution method; method in brief: as §1
Pseudomonas aeruginosa = assay: Antibacterial activity against sPseudomonas aeruginosa ATCC 27853 after 24 hrs by broth microdilution method; conditions: ATCC 27853, 24 h; method in brief: as §2
Escherichia coli = assay: Antibacterial activity against sEscherichia coli ATCC 25922 after 24 hrs by broth microdilution method; conditions: ATCC 25922, 24 h; method in brief: as §2
Staphylococcus [7] = assay: Antibacterial activity against mupirocin-resistant coagulase negative Staphylococcus 63-18A isolate after 24 hrs by broth microdilution method; method in brief: as §1
Staphylococcus [8] = assay: Antibacterial activity against quinupristin/dalfopristin-resistant coagulase negative Staphylococcus 90-10840A isolate after 24 hrs by broth microdilution method; method in brief: as §1
Staphylococcus [9] = assay: Antibacterial activity against coagulase negative linezolid-resistant Staphylococcus 82-1645A isolate after 24 hrs by broth microdilution method; method in brief: as §1
Enterococcus faecalis [10] = assay: Antibacterial activity against vancomycin-resistant Enterococcus faecalis 48-22D isolate with vanA phenotype after 24 hrs by broth microdilution method; method in brief: as §1
Enterococcus faecalis [11] = assay: Antibacterial activity against vancomycin-resistant Enterococcus faecalis 82-876D with vanB phenotype isolate after 24 hrs by broth microdilution method; method in brief: as §1
Enterococcus faecalis [12] = assay: Antibacterial activity against linezolid-resistant Enterococcus faecalis 15-5341 isolate after 24 hrs by broth microdilution method; method in brief: as §1
Enterococcus faecalis [13] = assay: Antibacterial activity against gentamycin and streptomycin-resistant Enterococcus faecalis 39-11D isolate after 24 hrs by broth microdilution method; method in brief: as §1
Bacillus sp. [14] = assay: Antibacterial activity against tetracycline-resistant Bacillus sp. 107-1461D isolate after 24 hrs by broth microdilution method; conditions: Bacillus sp. (in: firmicutes); method in brief: as §1
Bacillus sp. [15] = assay: Antibacterial activity against trimethoprim/sulfamethaxazole-resistant Bacillus sp. 67-1057A isolate after 24 hrs by broth microdilution method; conditions: Bacillus sp. (in: firmicutes); method in brief: as §1
Bacillus sp. [16] = assay: Antibacterial activity against erythromycin-resistant Bacillus sp. 32-2406A isolate after 24 hrs by broth microdilution method; conditions: Bacillus sp. (in: firmicutes); method in brief: as §1
Streptococcus pneumoniae [17] = assay: Antibacterial activity against multidrug resistant Streptococcus pneumoniae 68-2307B isolate after 24 hrs by broth microdilution method; method in brief: as §1
Streptococcus pneumoniae [18] = assay: Antibacterial activity against erythromycin and clindamycin-resistant Streptococcus pneumoniae 4-38B isolate after 24 hrs by broth microdilution method; method in brief: as §1
Streptococcus pneumoniae [19] = assay: Antibacterial activity against erythromycin-resistant and clindamycin-susceptible Streptococcus pneumoniae 35-405B isolate after 24 hrs by broth microdilution method; method in brief: as §1
Streptococcus pneumoniae [20] = assay: Antibacterial activity against levofloxacin-resistant Streptococcus pneumoniae 2-2784A isolate after 24 hrs by broth microdilution method; method in brief: as §1
Streptococcus [21] = assay: Antibacterial activity against erythromycin and clindamycin-resistant beta-haemolytic sStreptococcus 91-526D isolate after 24 hrs by broth microdilution method; method in brief: as §1
Streptococcus [22] = assay: Antibacterial activity against erythromycin-resistant and clindamycin-susceptible beta-haemolytic sStreptococcus 109-820D isolate after 24 hrs by broth microdilution method; method in brief: as §1
Streptococcus [23] = assay: Antibacterial activity against levofloxacin-resistant beta-haemolytic sStreptococcus 19-756A isolate after 24 hrs by broth microdilution method; method in brief: as §1
Streptococcus [24] = assay: Antibacterial activity against mupirocin-resistant viridans group sStreptococcus 32-2395A isolate after 24 hrs by broth microdilution method; method in brief: as §1
Streptococcus [25] = assay: Antibacterial activity against levafloxacin-resistant viridans group Streptococcus 107-6380A isolate after 24 hrs by broth microdilution method; method in brief: as §1
Streptococcus [26] = assay: Antibacterial activity against linezolid-resistant viridans group Streptococcus 27-2832A isolate after 24 hrs by broth microdilution method; method in brief: as §1
Streptococcus [27] = assay: Antibacterial activity against multidrug-resistant viridans group Streptococcus 58-1602D isolate after 24 hrs by broth microdilution method; method in brief: as §1

## CO[C@H]1/C=C/O[C@@]2(C)Oc3c(C)c(O)c4c(O)c(c(/C=N/N5CCN(C)CC5)c(O)c4c3C2=O)NC(=O)/C(C)=C\C=C\[C@H](C)[C@H](O)[C@@H](C)[C@@H](O)[C@@H](C)[C@H](OC(C)=O)[C@@H]1C [RIFAMPIN]
Staphylococcus aureus [1]
  MIC: ≤ 0.25 µg/mL
Staphylococcus aureus [2]
  MIC: ≤ 0.25 µg/mL

## CC[C@H]1OC(=O)[C@H](C)[C@@H](O[C@H]2C[C@@](C)(OC)[C@@H](O)[C@H](C)O2)[C@H](C)[C@@H](O[C@@H]2O[C@H](C)C[C@H](N(C)C)[C@H]2O)[C@](C)(O)C[C@@H](C)C(=O)[C@H](C)[C@@H](O)[C@]1(C)O [ERYTHROMYCIN]
Staphylococcus aureus [1]
  MIC: > 8 µg/mL
Staphylococcus aureus [2]
  MIC: 0.25 µg/mL (≈ 0.341 µM)

## CN[C@H](CC(C)C)C(=O)N[C@H]1C(=O)N[C@@H](CC(N)=O)C(=O)N[C@H]2C(=O)N[C@H]3C(=O)N[C@H](C(=O)N[C@H](C(=O)O)c4cc(O)cc(O)c4-c4cc3ccc4O)[C@H](O)c3ccc(c(Cl)c3)Oc3cc2cc(c3O[C@@H]2O[C@H](CO)[C@@H](O)[C@H](O)[C@H]2O[C@H]2C[C@](C)(N)[C@H](O)[C@H](C)O2)Oc2ccc(cc2Cl)[C@H]1O [VANCOMYCIN]
[3]
  MIC: 1 µg/mL (≈ 0.69 µM)
Enterococcus faecalis [4]
  MIC: 1 µg/mL (≈ 0.69 µM)
Streptococcus pneumoniae [5]
  MIC: 1 µg/mL (≈ 0.69 µM)
Streptococcus pneumoniae [6]
  MIC: 1 µg/mL (≈ 0.69 µM)
Corynebacterium jeikeium
  MIC: 1 µg/mL (≈ 0.69 µM)
Streptococcus pyogenes
  MIC: 1 µg/mL (≈ 0.69 µM)
Streptococcus mitis
  MIC: 1 µg/mL (≈ 0.69 µM)
Pseudomonas aeruginosa
  MIC: 1 µg/mL (≈ 0.69 µM)
Escherichia coli
  MIC: 1 µg/mL (≈ 0.69 µM)
Staphylococcus [7]
  MIC: 0.5 µg/mL (≈ 0.345 µM)
Staphylococcus [8]
  MIC: 0.5 µg/mL (≈ 0.345 µM)
Staphylococcus [9]
  MIC: 0.5 µg/mL (≈ 0.345 µM)
Enterococcus faecalis [10]
  MIC: 0.5 µg/mL (≈ 0.345 µM)
Enterococcus faecalis [11]
  MIC: 0.5 µg/mL (≈ 0.345 µM)
Enterococcus faecalis [12]
  MIC: 0.5 µg/mL (≈ 0.345 µM)
Enterococcus faecalis [13]
  MIC: 0.5 µg/mL (≈ 0.345 µM)
Bacillus sp. [14]
  MIC: 0.5 µg/mL (≈ 0.345 µM)
Bacillus sp. [15]
  MIC: 0.5 µg/mL (≈ 0.345 µM)
Bacillus sp. [16]
  MIC: 0.5 µg/mL (≈ 0.345 µM)
Streptococcus pneumoniae [17]
  MIC: 0.5 µg/mL (≈ 0.345 µM)
Streptococcus pneumoniae [18]
  MIC: 0.5 µg/mL (≈ 0.345 µM)
Streptococcus pneumoniae [19]
  MIC: 0.5 µg/mL (≈ 0.345 µM)
Streptococcus pneumoniae [20]
  MIC: 0.5 µg/mL (≈ 0.345 µM)
Streptococcus [21]
  MIC: 0.5 µg/mL (≈ 0.345 µM)
Streptococcus [22]
  MIC: 0.5 µg/mL (≈ 0.345 µM)
Streptococcus [23]
  MIC: 0.5 µg/mL (≈ 0.345 µM)
Streptococcus [24]
  MIC: 0.5 µg/mL (≈ 0.345 µM)
Streptococcus [25]
  MIC: 0.5 µg/mL (≈ 0.345 µM)
Streptococcus [26]
  MIC: 0.5 µg/mL (≈ 0.345 µM)
Streptococcus [27]
  MIC: 0.5 µg/mL (≈ 0.345 µM)
